Results on 10 compounds are retold here after ChEMBL document CHEMBL4011634 (J Med Chem, 2017).

SMILES strings stand for the structures.

Data set [1] deals with Rattus norvegicus. Put plainly: Antiarthritic activity in MIA-induced osteoarthritis Lewis rat model assessed as decrease in aggrecan degradation products by measuring ARGNV levels in synovial fluid at 30 mg/kg, po bid starting on day 3 post MIA induction measured at 4 hrs post single oral dose on day 7 by ELISA relative to control. Set-up: scale not given: the % may be the effect or the level left. Type of data set: functional. The essentials: (§1)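 Male Lewis rats aged 7-8 weeks received 3 mg freshly prepared MIA (sodium salt) in 0.9% saline intra-articularly into the right knee on day 0, with saline alone in the left knee. Inhibitor or vehicle (1% hydroxyethyl cellulose, 0.25% Tween 80, 0.05% antifoam) was given PO BID from day 3, with a single dose on day 7. Knees were saline-lavaged 4 h later, and aggrecan fragments were quantified by ELISA.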
On the technique in general: ELISA stands for enzyme-linked immunosorbent assay.

The target of data set [2] is Macrophage metalloelastase (Homo sapiens, UniProt P39900). Put plainly: Inhibition of human MMP12 using Mca-PQGL-(3-[2, 4-dinitrophenyl]-L-2, 3-diaminopropionyl)-AR-OH as substrate after 2 to 4 hrs by fluorescence assay.
Chain of Macrophage metalloelastase (P39900 whole entry): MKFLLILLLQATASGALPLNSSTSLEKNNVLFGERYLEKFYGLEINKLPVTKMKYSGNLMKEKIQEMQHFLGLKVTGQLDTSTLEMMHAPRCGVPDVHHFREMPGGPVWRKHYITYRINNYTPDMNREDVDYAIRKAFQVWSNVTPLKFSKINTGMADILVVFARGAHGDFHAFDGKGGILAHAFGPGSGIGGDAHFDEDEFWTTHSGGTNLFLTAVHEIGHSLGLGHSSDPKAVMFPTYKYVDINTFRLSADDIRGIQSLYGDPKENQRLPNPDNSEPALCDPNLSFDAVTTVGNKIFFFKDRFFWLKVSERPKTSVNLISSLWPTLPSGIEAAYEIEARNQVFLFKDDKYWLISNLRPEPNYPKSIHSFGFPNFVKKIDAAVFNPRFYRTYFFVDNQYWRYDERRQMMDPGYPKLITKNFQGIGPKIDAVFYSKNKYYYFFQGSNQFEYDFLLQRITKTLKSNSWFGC
The subject of data set [3] is Rattus norvegicus. In words: Drug metabolism in po or iv dosed bile-duct cannulated rat assessed as glutathione conjugation by HPLC-MS analysis. To be noted: in vivo. Type of data set: ADME, organism-based.
The subject of data set [4] is Rattus norvegicus. Put plainly: Antiarthritic activity in MIA-induced osteoarthritis Lewis rat model assessed as decrease in aggrecan degradation products by measuring ARGNV levels in synovial fluid at 75 mg/kg, po bid starting on day 3 post MIA induction measured at 4 hrs post single oral dose on day 7 by ELISA relative to control. It is filed as functional. Set-up: scale not given: the % may be the effect or the level left. The essentials:
as §1

Data set [5] is described as follows: Half life in rat at 1 mg/kg, iv. Conditions: in vivo. It is filed as ADME, organism-based.
The nature of data set [6]: AUC (0 to 24 hrs) in rat at 10 mg/kg, po. It is filed as ADME, organism-based. More on the design: dose 10 mg/kg, time < 24 hr, route oral. To be noted: in vivo. The essentials:
(§2)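 Rat plasma pharmacokinetics after IV dosing at 1 mg/kg or oral dosing at 10 mg/kg. Plasma concentrations were followed to 24 h.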

The nature of data set [7]: Volume of distribution in rat at 1 mg/kg, iv. It is filed as ADME, organism-based. To be noted: in vivo.
Data set [8] in a line: Cmax in rat at 1 mg/kg, iv. Type of data set: ADME, organism-based. Set-up: dose 1 mg/kg, route intravenous. To be noted: in vivo.
A short description of data set [9]: Plasma concentration in rat at 10 mg/kg, po measured at 12 hrs post dose. Type of data set: ADME, organism-based.
Data set [10] is described as follows: AUC (0 to 24 hrs) in rat at 1 mg/kg, iv. It is filed as ADME, organism-based. Set-up: time < 24 hr, dose 1 mg/kg, route intravenous. To be noted: in vivo. The method in brief: as §2
Data set [11] can be described thus: Oral bioavailability in rat at 10 mg/kg. It is filed as ADME, organism-based. Conditions: in vivo.
The nature of data set [12]: Clearance in rat at 1 mg/kg, iv. Type of data set: ADME, organism-based. Conditions: in vivo.
The nature of data set [13]: Half life in rat at 10 mg/kg, po. Type of data set: ADME, organism-based. To be noted: in vivo.
Data set [14] in a line: Tmax in rat at 10 mg/kg, po. Type of data set: ADME, organism-based. To be noted: in vivo.
A short description of data set [15]: Plasma concentration in rat at 1 mg/kg, iv measured at 12 hrs post dose. Type of data set: ADME, organism-based.
The nature of data set [16]: Cmax in rat at 10 mg/kg, po. Type of data set: ADME, organism-based. More on the design: dose 10 mg/kg, route oral. Conditions: in vivo.
For a further data set, the target named is Stromelysin-1 (Homo sapiens, UniProt P08254). Put plainly: Inhibition of human MMP3 using Mca-PQGL-(3-[2, 4-dinitrophenyl]-L-2, 3-diaminopropionyl)-AR-OH as substrate after 2 to 4 hrs by fluorescence assay.
Chain of Stromelysin-1 (P08254 whole entry): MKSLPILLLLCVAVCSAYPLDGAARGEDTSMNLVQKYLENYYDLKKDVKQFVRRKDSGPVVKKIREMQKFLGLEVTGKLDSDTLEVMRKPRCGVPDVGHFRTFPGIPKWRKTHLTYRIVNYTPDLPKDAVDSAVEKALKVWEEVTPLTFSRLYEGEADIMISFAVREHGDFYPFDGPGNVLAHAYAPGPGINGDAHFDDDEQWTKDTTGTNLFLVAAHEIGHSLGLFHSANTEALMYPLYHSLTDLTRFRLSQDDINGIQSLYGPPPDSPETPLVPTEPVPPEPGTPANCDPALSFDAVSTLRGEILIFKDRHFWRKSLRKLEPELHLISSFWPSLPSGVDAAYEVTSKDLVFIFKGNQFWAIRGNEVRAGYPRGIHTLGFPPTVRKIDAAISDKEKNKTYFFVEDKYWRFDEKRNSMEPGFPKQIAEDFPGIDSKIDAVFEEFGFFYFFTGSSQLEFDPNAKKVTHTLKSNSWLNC
Data set [17] deals with Rattus norvegicus. In words: Antiarthritic activity in MIA-induced osteoarthritis Lewis rat model assessed as decrease in aggrecan degradation products by measuring ARGNV levels in synovial fluid at 10 mg/kg, po bid starting on day 3 post MIA induction measured at 4 hrs post single oral dose on day 7 by ELISA relative to control. It is filed as functional. More on the design: scale not given: the % may be the effect or the level left. The method in brief: as §1

The target in data set [18] is 72 kDa type IV collagenase (Homo sapiens, UniProt P08253). Put plainly: Inhibition of human MMP2 using Mca-PQGL-(3-[2, 4-dinitrophenyl]-L-2, 3-diaminopropionyl)-AR-OH as substrate after 2 to 4 hrs by fluorescence assay.
Chain of 72 kDa type IV collagenase (P08253 whole entry): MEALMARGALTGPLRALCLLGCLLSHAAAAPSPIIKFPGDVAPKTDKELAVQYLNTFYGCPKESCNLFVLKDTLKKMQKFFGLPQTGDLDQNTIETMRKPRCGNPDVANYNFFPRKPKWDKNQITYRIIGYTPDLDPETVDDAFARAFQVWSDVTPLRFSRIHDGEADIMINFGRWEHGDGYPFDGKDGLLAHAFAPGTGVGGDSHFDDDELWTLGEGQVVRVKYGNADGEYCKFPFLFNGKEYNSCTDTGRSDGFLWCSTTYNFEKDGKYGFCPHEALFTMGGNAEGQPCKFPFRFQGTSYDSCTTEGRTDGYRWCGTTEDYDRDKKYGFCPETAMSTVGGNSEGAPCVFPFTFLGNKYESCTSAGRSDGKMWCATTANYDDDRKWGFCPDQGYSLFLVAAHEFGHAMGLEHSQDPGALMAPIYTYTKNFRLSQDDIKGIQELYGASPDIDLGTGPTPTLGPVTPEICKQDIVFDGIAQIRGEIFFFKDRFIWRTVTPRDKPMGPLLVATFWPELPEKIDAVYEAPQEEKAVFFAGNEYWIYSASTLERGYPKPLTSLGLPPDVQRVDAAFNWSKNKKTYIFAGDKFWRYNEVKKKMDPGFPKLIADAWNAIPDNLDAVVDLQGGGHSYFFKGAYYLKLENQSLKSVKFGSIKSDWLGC
In data set [19] the target is Matrix metalloproteinase-14 (Homo sapiens, UniProt P50281). In words: Inhibition of human MMP14 using Mca-PQGL-(3-[2, 4-dinitrophenyl]-L-2, 3-diaminopropionyl)-AR-OH as substrate after 2 to 4 hrs by fluorescence assay.
The target in another data set is Collagenase 3 (Homo sapiens, UniProt P45452). Put plainly: Inhibition of human MMP13 using Mca-PQGL-(3-[2, 4-dinitrophenyl]-L-2, 3-diaminopropionyl)-AR-OH as substrate after 2 to 4 hrs by fluorescence assay.
Data set [20] addresses T1, A disintegrin and metalloproteinase with thrombospondin motifs 4 (Homo sapiens, UniProt O75173).
T1 sequence (O75173 whole entry): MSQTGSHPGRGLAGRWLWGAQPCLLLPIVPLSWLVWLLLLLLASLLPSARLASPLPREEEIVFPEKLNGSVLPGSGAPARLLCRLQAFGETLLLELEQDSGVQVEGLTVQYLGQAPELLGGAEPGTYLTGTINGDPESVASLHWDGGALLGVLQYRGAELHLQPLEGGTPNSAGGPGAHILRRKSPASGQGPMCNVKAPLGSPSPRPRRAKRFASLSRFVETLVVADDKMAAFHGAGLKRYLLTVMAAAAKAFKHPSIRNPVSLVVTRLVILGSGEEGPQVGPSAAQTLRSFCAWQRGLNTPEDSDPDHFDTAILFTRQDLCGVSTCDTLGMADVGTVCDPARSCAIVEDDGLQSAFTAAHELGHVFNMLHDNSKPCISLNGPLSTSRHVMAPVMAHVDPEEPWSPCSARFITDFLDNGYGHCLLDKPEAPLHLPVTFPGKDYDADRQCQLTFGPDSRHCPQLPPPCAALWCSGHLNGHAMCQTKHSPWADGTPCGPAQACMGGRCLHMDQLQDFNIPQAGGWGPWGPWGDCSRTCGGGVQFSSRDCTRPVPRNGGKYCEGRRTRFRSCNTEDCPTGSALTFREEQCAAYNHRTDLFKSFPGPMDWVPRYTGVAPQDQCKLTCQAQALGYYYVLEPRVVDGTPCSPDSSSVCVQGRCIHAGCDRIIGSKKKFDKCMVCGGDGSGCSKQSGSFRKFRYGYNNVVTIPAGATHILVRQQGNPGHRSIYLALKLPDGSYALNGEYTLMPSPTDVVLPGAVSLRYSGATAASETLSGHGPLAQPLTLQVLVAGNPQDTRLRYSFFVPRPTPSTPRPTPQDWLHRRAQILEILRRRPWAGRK
Put plainly: Inhibition of human ADAMTS4 using VQTVTWPDMELPLPRNITEGEARGSVILTVKPIFEVSPSPLKG peptide as substrate after 3 hrs by Alphascreen assay.

Data set [21] has as its target T2, A disintegrin and metalloproteinase with thrombospondin motifs 5 (Homo sapiens, UniProt Q9UNA0).
T2 sequence (Q9UNA0 whole entry): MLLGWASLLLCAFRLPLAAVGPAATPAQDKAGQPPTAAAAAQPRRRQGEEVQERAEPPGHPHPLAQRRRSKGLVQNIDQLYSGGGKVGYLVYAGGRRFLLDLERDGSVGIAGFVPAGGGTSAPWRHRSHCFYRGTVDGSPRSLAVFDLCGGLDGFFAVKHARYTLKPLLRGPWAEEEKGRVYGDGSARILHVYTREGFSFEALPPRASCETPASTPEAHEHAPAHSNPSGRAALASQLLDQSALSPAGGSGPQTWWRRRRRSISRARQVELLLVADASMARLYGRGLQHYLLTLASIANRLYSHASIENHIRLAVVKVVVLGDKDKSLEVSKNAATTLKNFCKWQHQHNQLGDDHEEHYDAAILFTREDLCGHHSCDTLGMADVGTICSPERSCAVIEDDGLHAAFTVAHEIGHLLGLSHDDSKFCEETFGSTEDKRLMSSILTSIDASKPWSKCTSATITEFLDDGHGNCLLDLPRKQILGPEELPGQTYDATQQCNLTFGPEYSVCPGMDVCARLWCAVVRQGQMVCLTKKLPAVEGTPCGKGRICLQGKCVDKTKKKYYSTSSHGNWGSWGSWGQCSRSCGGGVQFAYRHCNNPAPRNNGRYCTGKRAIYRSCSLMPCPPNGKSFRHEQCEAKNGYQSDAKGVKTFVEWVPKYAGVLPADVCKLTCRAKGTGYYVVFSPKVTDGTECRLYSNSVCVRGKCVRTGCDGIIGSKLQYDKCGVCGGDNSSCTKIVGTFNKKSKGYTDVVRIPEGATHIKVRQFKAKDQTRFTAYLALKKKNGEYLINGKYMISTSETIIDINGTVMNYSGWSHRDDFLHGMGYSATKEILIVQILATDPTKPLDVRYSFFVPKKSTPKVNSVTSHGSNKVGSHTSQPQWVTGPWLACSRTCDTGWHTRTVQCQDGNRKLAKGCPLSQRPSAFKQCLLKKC
Put plainly: Inhibition of human ADAMTS5 using VQTVTWPDMELPLPRNITEGEARGSVILTVKPIFEVSPSPLKG peptide as substrate after 3 hrs by Alphascreen assay. On the technique in general: Alpha assays give light when donor and acceptor beads are brought close together.

Data set [22] has as its target T2, A disintegrin and metalloproteinase with thrombospondin motifs 5. In words: Inhibition of human ADAMTS5 using VQTVTWPDMELPLPRNITEGEARGSVILTVKPIFEVSPSPLKG peptide as substrate after 3 hrs in the presence of 50% Lewis rat plasma by Alphascreen assay.

Regarding `C[C@@]1(O)CCCN(S(=O)(=O)c2ccc(OCc3ccc(F)cc3Cl)cc2)[C@H]1C(=O)NO`, the Activity in the data set with Rattus norvegicus [1] came to 50%. In addition, in data set [2], the IC50 (in general, the concentration that inhibits the measured activity by half) is below 1 nM. Moreover, the Drug metabolism result in the data set with Rattus norvegicus [3] is “Metabolite_Notdetected”.

Take `C[C@]1(CNC(=O)COc2ccc(Cl)cc2)NC(=O)NC1=O`: 70 nM corresponded to half-maximal inhibition in data set [2] (IC50).

As for `CC(C)[C@H](Cc1ccc(C(F)(F)F)cc1)C(=O)NC[C@@]1(C2CC2)NC(=O)NC1=O`, the Drug metabolism entry in the data set on Rattus norvegicus [3] was “Metabolite_Notdetected”.

Consider `CC(C)(Cc1ccc(C(F)(F)F)cc1)C(=O)NC[C@@]1(C2CC2)NC(=O)NC1=O`, for which the Drug metabolism result in the data set on Rattus norvegicus [3] is recorded as “Metabolite_Notdetected”.

For `O=C1NC(=O)[C@](CNC(=O)[C@@H](Cc2ccc(C(F)(F)F)cc2)C2CC2)(C2CC2)N1`, the figures for the Activity in the data set on Rattus norvegicus [1], with Rattus norvegicus [4] and in the data set on Rattus norvegicus [17] were 52%, 53% and 41%, respectively. Besides, the half-life (in general, the time in which the quantity being followed falls by half) in data set [5] is 1.5 h; in data set [13] it was 2.6 h. Besides, the AUC(0-t) (usually exposure summed from dosing to a finite time, without extrapolation to infinity) at 24 h in [6] was 22 µM·h; in [10], 1.3 µM·h. In addition, the Vd (usually a proportionality between amount in the body and measured concentration, not a real space) in data set [7] is 4.3 L/kg. For the same compound, the Cmax (usually the peak of the concentration-time curve) in data set [8] was 1600 nM; in data set [16] it was 6600 nM. Besides, the values for the concentration at 12 h in data set [9] and in [15] were 29 nM and below 5 nM, respectively. For the same compound, in data set [11], the bioavailability (commonly dose-corrected exposure relative to a reference, in per cent) amounted to 100%. The clearance (usually a measure of how efficiently the substance is removed, as volume per time) in data set [12] was 33 mL/min/kg. In data set [14], the Tmax (commonly the time from dosing to the highest level) was found to be 0.5 h. Further, the Drug metabolism result with Rattus norvegicus [3] is given as “Metabolite_Notdetected”. At Stromelysin-1, this compound yielded an IC50 above 100000 nM.

`C[C@H](Cc1ccc(C(F)(F)F)cc1)C(=O)NC[C@@]1(C2CC2)NC(=O)NC1=O`: the Drug metabolism result in the data set with Rattus norvegicus [3] is “Metabolite_Notdetected”.

As for `CC[C@H](Cc1ccc(C(F)(F)F)cc1)C(=O)NC[C@@]1(C2CC2)NC(=O)NC1=O`, the Drug metabolism result in the data set on Rattus norvegicus [3] is recorded as “Metabolite_Notdetected”. The IC50 in data set [18] was 3000 nM.

With `C[C@@H](Cc1ccc(C(F)(F)F)cc1)C(=O)NC[C@@]1(C2CC2)NC(=O)NC1=O`, the IC50 was 1600 nM in data set [19]; 7 nM in data set [2]; 2000 nM against Stromelysin-1; 340 nM against Collagenase 3; 280 nM in [18]. The Drug metabolism result in the data set on Rattus norvegicus [3] was “Metabolite_Notdetected”.

On to `O=C1NC(=O)[C@](CNC(=O)c2cc3cc(C(F)(F)F)ccc3o2)(C2CC2)N1`, for which, in data set [2], inhibition was half-maximal at 9 nM (IC50).

Turning to `O=C(CCc1ccc(C(F)(F)F)cc1)NC[C@@]1(C2CC2)NC(=O)NC1=O`, the IC50 in data set [20] worked out at 4 nM; in [19], 3400 nM; in data set [2], 5 nM; in data set [21] it was 5 nM; at Stromelysin-1, 660 nM; at Collagenase 3, 320 nM. For the same compound, the IC50 in data set [18] is 310 nM; in [22] it was 52 nM. The Drug metabolism entry in the data set with Rattus norvegicus [3] is “Metabolite_Notdetected”.
